Data reported in ChEMBL document CHEMBL1148884, “Radioiodinated aza-diphenylacetylenes as potential SPECT imaging agents for beta-amyloid plaque detection” (Bioorg Med Chem Lett, 2007).

Assays:
[1] = Lipophilicity, log P of the compound; type: physicochemical; settings: octanol/water
[2] = target: Amyloid-beta precursor protein (Homo sapiens, UniProt P05067); experiment: Displacement of [125I]IMPY from beta amyloid plaque in human brain homogenates; type: tissue-based
How it was run: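 Competition binding with [125I]IMPY as radioligand on homogenates from postmortem Alzheimer's disease brain tissue. Non-radioactive ligands compete for plaque binding, and Ki is derived from the competition. Each value was determined three times with duplicate samples in each measurement, reported as mean ± SEM.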

Amyloid-beta precursor protein, sequence (P05067 whole entry): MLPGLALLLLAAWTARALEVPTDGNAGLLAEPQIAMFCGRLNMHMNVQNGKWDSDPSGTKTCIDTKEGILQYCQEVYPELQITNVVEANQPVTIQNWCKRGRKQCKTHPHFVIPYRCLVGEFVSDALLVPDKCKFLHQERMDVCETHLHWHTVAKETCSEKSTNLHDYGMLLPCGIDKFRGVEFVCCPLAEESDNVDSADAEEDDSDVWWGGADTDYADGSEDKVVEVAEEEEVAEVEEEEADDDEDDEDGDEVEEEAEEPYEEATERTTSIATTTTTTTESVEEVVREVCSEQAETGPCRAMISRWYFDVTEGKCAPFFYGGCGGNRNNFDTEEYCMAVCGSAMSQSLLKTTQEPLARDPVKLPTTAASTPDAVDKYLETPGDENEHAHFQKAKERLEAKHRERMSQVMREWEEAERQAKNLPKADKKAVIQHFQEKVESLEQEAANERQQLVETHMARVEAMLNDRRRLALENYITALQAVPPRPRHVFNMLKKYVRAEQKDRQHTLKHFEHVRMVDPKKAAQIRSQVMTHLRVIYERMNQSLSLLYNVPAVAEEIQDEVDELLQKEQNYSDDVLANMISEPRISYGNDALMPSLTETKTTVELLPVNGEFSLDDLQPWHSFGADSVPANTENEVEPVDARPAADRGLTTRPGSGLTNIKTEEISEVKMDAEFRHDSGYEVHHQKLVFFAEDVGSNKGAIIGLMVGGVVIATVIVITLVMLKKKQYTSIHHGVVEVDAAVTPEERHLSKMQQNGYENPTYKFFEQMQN

Structure (SMILES) | logP [1] | Ki [2] [nM]
CN(C)c1ccc(C#Cc2cnc(OCCOCCOCCF)c([125I])c2)cc1 | 2.6 | 
CN(C)c1ccc(C#Cc2cnc(OCCO)c([125I])c2)cc1 | 2.8 | 
CN(C)c1ccc(C#Cc2cnc(OCCOCCOCCF)c(I)c2)cc1 |  | 16.8
CNc1ccc(C#Cc2cnc(OCCOCCOCCF)c(Br)c2)cc1 |  | 13.1
CNc1ccc(C#Cc2cnc(OCCO)c(I)c2)cc1 |  | 12.5

More lines, now with the values ahead:

logP [1] | Ki [2] [nM] | Structure (SMILES)
 | 9.2 | CN(C)c1ccc(C#Cc2cnc(OCCO)c(I)c2)cc1
 | 6.7 | CN(C)c1ccc(C#Cc2cnc(OCCO)c(Br)c2)cc1
 | 1.6 | CNc1ccc(C#Cc2cnc(OCCO)c(Br)c2)cc1
 | 6.2 | OCCOc1ncc(C#Cc2ccc(O)cc2)cc1I
 | 11.2 | CN(C)c1ccc(C#Cc2cnc(OCCOCCOCCF)c(Br)c2)cc1
